Assay results taken from ChEMBL document CHEMBL1143253, “Strongylophorines: natural product inhibitors of hypoxia-inducible factor-1 transcriptional pathway” (J Med Chem, 2008).
Calls of active or inactive are those of the source. The rule behind the calls is not given here.

Key:
[1] = target: T1, Hypoxia inducible factors; HIF-1-alpha, HIF-2-alpha (Homo sapiens, UniProt Q16665+Q99814); experiment: Inhibition of hypoxia-induced HIF1 transcriptional activation in human U251-HRE cells by luciferase reporter assay; assay type: cell-based
How it was run: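 Stably transfected U251 glioma cells carrying a luciferase reporter driven by three HRE copies, seeded 10000/well and grown 24 h. Compounds in 2-propanol were tested at 1–100 µM for 16 h at 1% O2/5% CO2/94% N2. Cells were lysed and Bright-Glo luminescence read, normalized to vehicle, with ≥15-fold hypoxic induction required. EC50 derived from dose–response; triplicate.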

[2] = Decrease in protein expression of VEGF in human U251-HRE cells under hypoxic condition at 30 uM; assay type: functional, cell-based
How it was run: (§1)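 U251-HRE cells (1 × 10^5) plated in six-well plates, treated after 24 h for 4 h under hypoxia; normoxic and compound-free hypoxic lanes included. Lysis in PBS/0.1% NP-40 with sonication, 100 µg protein on 12.5% polyacrylamide gels. Probed with monoclonal anti-HIF-1α and anti-VEGF (1:500), β-tubulin (1:10000) loading control, HRP anti-mouse secondary, ECL detection.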

[3] = target: T1, Hypoxia inducible factors; HIF-1-alpha, HIF-2-alpha; experiment: Inhibition of hypoxia-induced HIF1 transcriptional activation in human U251-pGL3 cells at 30 uM by luciferase reporter assay; assay type: cell-based
How it was run: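 Counter-screen in U251-pGL3 cells, where firefly luciferase is driven by the SV40 promoter/enhancer, run in parallel with the HRE reporter assay. Cells incubated with compound under hypoxia (1% O2), then lysed and luciferase luminescence read. Data normalized to vehicle; triplicate.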

[4] = Decrease in protein expression of HIF1-alpha in human U251-HRE cells under hypoxic condition at 30 uM; assay type: functional, cell-based; how it was run: as §1
[5] = Cytotoxicity against human U251-HRE cells at 100 uM after 16 hrs by MTT assay; assay type: functional
How it was run: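 U251-HRE glioma cells seeded 10000/well, left 24 h, then exposed to compound 16 h at 37 °C under normoxia (the hypoxic arm ran 24 h in a hypoxic incubator). Medium replaced with fresh medium plus 20 µL MTT (1.5 mg/mL) for 3 h, formazan dissolved in DMSO, absorbance read at 570 nm. Percent cytotoxicity from treated vs control A570; triplicate, SE.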

[6] = test system: MDA-MB-231; experiment: Antiinvasive activity against human MDA-MB-231 cells; assay type: functional, cell-based

SMILES: C[C@@]12CC[C@H]3[C@](C)(CCC[C@]3(C)C(=O)O)[C@H]1CC[C@]1(C)Oc3ccc(O)cc3C[C@@H]21
- EC50 [1]: 13 µM
- Activity [2]: Active
- Activity [3]: inactive
- Activity [4]: Active

SMILES: C[C@@]12CC[C@H]3[C@]4(CCC[C@]3(C)C(=O)OC4)[C@H]1CC[C@]1(C)Oc3ccc(O)cc3C[C@@H]21
- EC50 [1]: 8 µM
- Activity [2]: Active
- Activity [3]: inactive
- inhibition at 100 µM [5]: 17%
- Activity [4]: Active

SMILES: C[C@@]12CC[C@H]3[C@]4(CCC[C@]3(C)C(=O)OC4)[C@H]1CC[C@](C)(O)[C@H]2Cc1cc(O)ccc1O
- EC50 [1]: 6 µM
- Activity [2]: Active
- EC50 [6]: 16 µM
- Activity [3]: inactive
- Activity [4]: Active
